Results taken from ChEMBL document CHEMBL1250503, “Stereoselective synthesis and biological evaluation of (R)-rugulactone, (6R)-((4R)-hydroxy-6-phenyl-hex-2-enyl)-5,6-dihydro-pyran-2-one and its 4S epimer” (2010).
Converted amounts (≈) assume the structure as drawn.

Tests used:
Type in all cases: functional
[1] = tested on: Bacillus subtilis; experiment: Antibacterial activity against Bacillus subtilis MTCC 441 by broth dilution method
Procedure, shortened: (§1)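 Broth dilution per National Committee for Clinical Laboratory (NCCL) standards against a bacterial panel. The read-out is the minimum inhibitory concentration (MIC).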

[2] = tested on: Staphylococcus aureus; experiment: Antibacterial activity against Staphylococcus aureus MTCC 96 by broth dilution method; procedure, shortened: as §1
[3] = tested on: Staphylococcus epidermidis; experiment: Antibacterial activity against Staphylococcus epidermidis MTCC 437 by broth dilution method; procedure, shortened: as §1
[4] = tested on: Escherichia coli; experiment: Antibacterial activity against Escherichia coli MTCC 443 by broth dilution method; procedure, shortened: as §1
[5] = tested on: Pseudomonas aeruginosa; experiment: Antibacterial activity against Pseudomonas aeruginosa MTCC 741 by broth dilution method; procedure, shortened: as §1
[6] = tested on: Klebsiella pneumoniae; experiment: Antibacterial activity against Klebsiella pneumoniae MTCC 39 by broth dilution method; procedure, shortened: as §1
[7] = tested on: Rhizopus arrhizus; experiment: Antifungal activity against Rhizopus oryzae MTCC 262 at 30 ug/ml after 24 to 96 hrs by agar cup diffusion method; conditions: read-out: DIZ
Procedure, shortened: (§2)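 Agar cup diffusion on autoclaved Potato Dextrose Agar. 0.5 ml of 24 h old test-organism culture was spread over the solidified agar, and 6 mm cups were bored. Compounds were dissolved in DMSO and added to the cups at two concentrations. A clotrimazole control was included. Plates were held at room temperature for 24–96 h, and inhibition zone diameters were measured.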

[8] = tested on: Aspergillus niger; experiment: Antifungal activity against Aspergillus niger MTCC 1344 at 30 ug/ml after 24 to 96 hrs by agar cup diffusion method; conditions: read-out: DIZ; procedure, shortened: as §2
[9] = tested on: Candida albicans; experiment: Antifungal activity against Candida albicans MTCC 227 at 30 ug/ml after 24 to 96 hrs by agar cup diffusion method; conditions: read-out: DIZ; procedure, shortened: as §2
[10] = tested on: Saccharomyces cerevisiae; experiment: Antifungal activity against Saccharomyces cerevisiae MTCC 171 at 30 ug/ml after 24 to 96 hrs by agar cup diffusion method; conditions: read-out: DIZ; procedure, shortened: as §2
[11] = tested on: Rhizopus arrhizus; experiment: Antifungal activity against Rhizopus oryzae MTCC 262 at 100 ug/ml after 24 to 96 hrs by agar cup diffusion method; conditions: read-out: DIZ; procedure, shortened: as §2
[12] = tested on: Aspergillus niger; experiment: Antifungal activity against Aspergillus niger MTCC 1344 at 100 ug/ml after 24 to 96 hrs by agar cup diffusion method; conditions: read-out: DIZ; procedure, shortened: as §2
[13] = tested on: Candida albicans; experiment: Antifungal activity against Candida albicans MTCC 227 at 100 ug/ml after 24 to 96 hrs by agar cup diffusion method; conditions: read-out: DIZ; procedure, shortened: as §2
[14] = tested on: Saccharomyces cerevisiae; experiment: Antifungal activity against Saccharomyces cerevisiae MTCC 171 at 100 ug/ml after 24 to 96 hrs by agar cup diffusion method; conditions: read-out: DIZ; procedure, shortened: as §2

SMILES	MIC [1] [µg/mL]	MIC [2] [µg/mL]	MIC [3] [µg/mL]	MIC [4] [µg/mL]	MIC [5] [µg/mL]	MIC [6] [µg/mL]	zone of inhibition at 30 µg/mL [7] [mm]	zone of inhibition at 30 µg/mL [8] [mm]	zone of inhibition at 30 µg/mL [9] [mm]	zone of inhibition at 30 µg/mL [10] [mm]	zone of inhibition at 100 µg/mL [11] [mm]	zone of inhibition at 100 µg/mL [12] [mm]	zone of inhibition at 100 µg/mL [13] [mm]	zone of inhibition at 100 µg/mL [14] [mm]
Clc1ccccc1C(c1ccccc1)(c1ccccc1)n1ccnc1 [CLOTRIMAZOLE]							21	18	22	23				
O=C1CN(/N=C/c2ccc([N+](=O)[O-])o2)C(=O)N1 [NITROFURANTOIN]	100 (≈ 420 µM)	50 (≈ 210 µM)	50 (≈ 210 µM)	25 (≈ 105 µM)	100 (≈ 420 µM)	50 (≈ 210 µM)								
CN[C@@H]1[C@H](O[C@H]2[C@H](O[C@H]3[C@H](O)[C@@H](O)[C@H](N=C(N)N)[C@@H](O)[C@@H]3N=C(N)N)O[C@@H](C)[C@]2(O)C=O)O[C@@H](CO)[C@H](O)[C@H]1O [STREPTOMYCIN]				1.56 (≈ 2.69 µM)	1.56 (≈ 2.69 µM)	1.56 (≈ 2.69 µM)								
O=C1C=CC[C@@H](C/C=C/[C@H](O)CCc2ccccc2)O1	100 (≈ 367 µM)	50 (≈ 184 µM)	50 (≈ 184 µM)	100 (≈ 367 µM)	25 (≈ 91.8 µM)	100 (≈ 367 µM)	12	11	8	8	14	14	10	11

More lines, main results first:

MIC [1] [µg/mL]	MIC [2] [µg/mL]	MIC [3] [µg/mL]	MIC [4] [µg/mL]	MIC [5] [µg/mL]	MIC [6] [µg/mL]	SMILES	zone of inhibition at 30 µg/mL [7] [mm]	zone of inhibition at 30 µg/mL [8] [mm]	zone of inhibition at 30 µg/mL [9] [mm]	zone of inhibition at 30 µg/mL [10] [mm]	zone of inhibition at 100 µg/mL [11] [mm]	zone of inhibition at 100 µg/mL [12] [mm]	zone of inhibition at 100 µg/mL [13] [mm]	zone of inhibition at 100 µg/mL [14] [mm]
50 (≈ 184 µM)	100 (≈ 367 µM)	100 (≈ 367 µM)	100 (≈ 367 µM)	50 (≈ 184 µM)	100 (≈ 367 µM)	O=C1C=CC[C@@H](C/C=C/[C@@H](O)CCc2ccccc2)O1	12	9	9	8	16	12	8	10
100 (≈ 370 µM)	50 (≈ 185 µM)	50 (≈ 185 µM)	50 (≈ 185 µM)	12.5 (≈ 46.2 µM)	25 (≈ 92.5 µM)	O=C(/C=C/C[C@@H]1CC=CC(=O)O1)CCc1ccccc1 [R-RUGULACTONE]	11	14	7	7	12	16	8	8
1.56 (≈ 4.67 µM)	1.56 (≈ 4.67 µM)	1.56 (≈ 4.67 µM)				CC1(C)S[C@@H]2[C@H](NC(=O)Cc3ccccc3)C(=O)N2[C@H]1C(=O)O [PENICILLIN G]								
